From ChEMBL document CHEMBL1125064, “Synthesis and antiviral activity of (S)-9-[4-hydroxy-3-(phosphonomethoxy)butyl]guanine” (1990)
Converted amounts (≈) assume the structure as drawn.

Key:
Assay type in all cases: functional
Human alphaherpesvirus 2 [1] = assay: Antiviral activity against herpesvirus HSV-2 in G strain in tissue culture in Vero cells; conditions: Human alphaherpesvirus 2, Vero; read-out: ID50 (the source's name)
Procedure, shortened: (§1)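 HSV-1 strain BWS or HSV-2 strain G plaque-reduction assay in Vero cells; ID50 reported in µg/mL.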

[2] = Antiviral activity against herpesvirus […] cells in tissue culture; conditions: Homo sapiens; read-out: ID50 (the source's name)
Vero [3] = assay: Antiviral activity against herpesvirus vero cells in tissue culture; conditions: Chlorocebus sabaeus, read-out: ID50 (the source's name)
Human betaherpesvirus 5 [4] = assay: Antiviral activity against herpesvirus HCMV in AD-169 strain in […] cells; conditions: read-out: ID50 (the source's name)
Procedure, shortened: (§2)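 HCMV strain AD-169 plaque-reduction assay in MRC-5 cells (human lung fibroblasts); ID50 reported in µg/mL.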

Human alphaherpesvirus 1 [5] = assay: Antiviral activity against herpesvirus HSV-1 in BWS strain in Vero cells; conditions: Human alphaherpesvirus 1, Vero; read-out: ID50 (the source's name); procedure, shortened: as §1
Human alphaherpesvirus 1 [6] = assay: Antiviral activity against herpesvirus HSV-1 in BWS strain in tissue culture.; conditions: read-out: ID50 (the source's name); procedure, shortened: as §1
Human betaherpesvirus 5 [7] = assay: Antiviral activity against herpesvirus HCMV in AD-169 strain in tissue culture.; conditions: read-out: ID50 (the source's name); procedure, shortened: as §2
Human alphaherpesvirus 2 [8] = assay: Antiviral activity against herpesvirus HSV-2 in G strain in tissue culture.; conditions: read-out: ID50 (the source's name); procedure, shortened: as §1
Vero [9] = assay: Antiviral activity against herpesvirus vero cells in tissue culture.; conditions: Chlorocebus sabaeus, read-out: ID50 (the source's name)
[10] = Antiviral activity against herpesvirus […] cells in tissue culture.; conditions: Homo sapiens; read-out: ID50 (the source's name)

Compound | IC50 (Human alphaherpesvirus 2 [1]) | IC50 [2] | IC50 (Vero [3]) | IC50 (Human betaherpesvirus 5 [4]) | IC50 (Human alphaherpesvirus 1 [5]) | IC50 (Human alphaherpesvirus 1 [6]) | IC50 (Human betaherpesvirus 5 [7]) | IC50 (Human alphaherpesvirus 2 [8]) | IC50 (Vero [9]) | IC50 [10]
Nc1nc(O)c2ncn(CC[C@@H](CO)OCP(=O)(O)O)c2n1 | 97 µg/mL (≈ 291 µM) | 10 µg/mL (≈ 30 µM) | > 100 µg/mL | 1 µg/mL (≈ 3 µM) | > 100 µg/mL |  |  |  |  | 
Nc1ccn(CC[C@@H](CO)OCP(=O)(O)O)c(=O)n1 | > 100 µg/mL | > 100 µg/mL | > 100 µg/mL | > 100 µg/mL | > 100 µg/mL |  |  |  |  | 
Nc1ncnc2c1ncn2CC[C@@H](CO)OCP(=O)(O)O | > 100 µg/mL | > 100 µg/mL | > 100 µg/mL | > 100 µg/mL | > 100 µg/mL |  |  |  |  | 
Nc1nc2c(ncn2COC(CO)CO)c(=O)[nH]1 [GANCICLOVIR] |  |  |  |  |  | 0.2 µg/mL (≈ 0.784 µM) | 5 µg/mL (≈ 19.6 µM) | 1.6 µg/mL (≈ 6.27 µM) | > 100 µg/mL | > 100 µg/mL
